# Assays:
# Type in all cases: functional
# Human alphaherpesvirus 1 [1] = assay: Compound was evaluated for antiviral activity against HSV-1 reported as ED50 value; conditions: read-out: ED50 (the source's name)
# In short: (§1)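 CPE inhibition assay in pregrown Vero cell monolayers infected with HSV-1 (strain 377) or HSV-2 (strain HF). Virus-induced cytopathogenic effect was scored quantitatively. Virus rating weighs the degree of CPE inhibition against cytotoxicity to the host cells, following a modified Ehrlich et al. method.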
# Human alphaherpesvirus 1 [2] = assay: Compound was evaluated for antiviral activity against HSV-1 reported as virus rating; in short: as §1
# Human alphaherpesvirus 2 [3] = assay: Compound was evaluated for antiviral activity against HSV-2 reported as virus rating; in short: as §1
# Human alphaherpesvirus 2 [4] = assay: Compound was evaluated for antiviral activity against HSV-2 reported as ED50 value; conditions: read-out: ED50 (the source's name); in short: as §1
# P388 = assay: Compound was evaluated for growth inhibition of P-388 lymphoid leukemia cells; conditions: Mus musculus, read-out: ED50 (the source's name)
# In short: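 P-388 mouse lymphoid leukemia cells were seeded at 4×10^5 per tube in Fischer's medium with 10% horse serum. Twofold compound dilutions were run in duplicate tubes, stoppered, and held at a 30° angle at 37 °C for 72 h without agitation, rotated twice daily. Cells were counted by hemocytometer. Percent inhibition was taken against controls, with counts corrected for the inoculum.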
SMILES,EC50 (Human alphaherpesvirus 1 [1]) [µg/mL],VR (Human alphaherpesvirus 1 [2]),VR (Human alphaherpesvirus 2 [3]),EC50 (Human alphaherpesvirus 2 [4]) [µg/mL],EC50 (P388) [µg/mL]
Nc1nc(O)c2ncn(C/C=C/CO)c2n1,172,1.5,0.9,219,–
Nc1ncnc2c1ncn2C/C=C/CCl,–,–,–,–,5
Nc1nc2c(ncn2COCCO)c(=O)[nH]1 [ACYCLOVIR],12.3,6.3,4.8,4.8,–
Nc1ncnc2c1ncn2[C@@H]1O[C@H](CO)[C@@H](O)[C@@H]1O [VIDARABINE],–,2,1.4,–,–
